Assay: Toxicity liver stage against HepG2, at 10uM
Type: cell-based
Design: test concentration 10 uM, cell line HepG2-A16-CD81EGFP
Settings: human, HepG2-A16-CD81EGFP cells; read-out: INHIBITION
In short: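 Uninfected HepG2-A16-CD81EGFP cells, 3 × 10^3 per well, 1536-well, plated on prespotted compound at 10 μM final, parasite-free screening media added to match infected plates; puromycin 10 μM positive, DMSO 0.5% negative; run in parallel with 48 h PbLuc assay at 37 °C, 5% CO2; viability by CellTiter-Glo luminescence, normalized to controls.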

Structure (SMILES) | cytotoxicity at 10 µM [%]
O=C(c1ccoc1)N1C[C@@H]2CN(c3ncccn3)C[C@@H]2C1 | -5.3
CC(=O)N1[C@H](Cn2cncn2)C[C@@H]2CN(c3ncccn3)CC[C@@H]21 | -2.96
O=C1NCC[C@]12CN(Cc1ccsc1)C[C@H]2c1ccccc1 | -142
CN1CCCC1c1cncc(C(=O)NCCN2CCCC2)n1 (stereo not given) | 8.6
NC(=O)CN1CCC(c2cncc(-c3cccc(Cl)c3)n2)CC1 | -26.4
CNS(=O)(=O)c1cccc(S(=O)(=O)Nc2ncc(C)s2)c1 | -4.79
CCSCc1ccc(C(=O)N2CCCN(CC(N)=O)CC2)cc1 | 10.5
COc1cccc(-c2cc(NCc3cscn3)n(C)n2)c1 | 3.69
CC(Cn1cccn1)NC(=O)C1=Cc2ccccc2OC1 (stereo not given) | 2.86
Cc1nnc2n1CCN(C(=O)c1cnc3c(cnn3C(C)C)c1)C2 | -6.69
O=C(NCc1ccccc1OCCO)Nc1ccc2c(c1)CCC2 | 9.46
Cc1c(CNC(=O)NCc2cccc(-n3cncn3)c2)cnn1C | 1.78
COc1c(CNC2CCOc3ccccc32)c(C)nn1C (stereo not given) | 4.25
Cc1cc(CS(=O)(=O)C(C)c2ccc(F)cc2)on1 (stereo not given) | -0.0986
Cc1ccccc1CNCC(O)c1ccc(OC(C)C)cc1 (stereo not given) | -6.17
O=C(c1ccc(=O)[nH]n1)N1CCC(CN2CCOCC2)CC1 | 4.13
CC(NC(=O)COc1ccccc1Cl)c1nnc2n1CCC2 (stereo not given) | -6
COc1ccc(C)cc1C(C)NCc1cccn1C (stereo not given) | -5.89
Cc1cccc(-c2nc(C)nn2CN2CCN(S(C)(=O)=O)CC2)c1 | 0.729
Nc1cc2c(nn1)CCN(C(=O)c1ccc(-c3ccco3)[nH]c1=O)C2 | -3.73
COc1c(C)cnc(CSc2nnc(C)s2)c1C | -4.66
O=C1NC2(CCN(C(=O)c3ccc(Cl)cn3)CC2)CC1c1ccccc1 (stereo not given) | 2.75
COc1nc2c(cc1C(=O)NC(C)Cc1cnccn1)CCC2 (stereo not given) | -135

Structure (SMILES) | cytotoxicity at 10 µM [%]
CC(C)(N)c1cn([C@@H]2c3ccccc3C3(CCNCC3)[C@H]2O)nn1 | -4.67
COc1cccc(-n2cc(-c3ccnc(NC(CO)C(C)C)n3)cn2)c1 (stereo not given) | 2.74
CN(Cc1nc(-c2cccnc2)no1)C(=O)c1c2c(nn1C)CCCC2 | 7.54
CC(=O)NCCC1CCCCN1S(=O)(=O)c1cccc(F)c1 (stereo not given) | -155
COC(=O)CNC(=O)CC1COc2ccc(C(=O)N(C)C)cc2N1C (stereo not given) | -8.8
CCc1c(C)nn(CCNC(=O)c2cc(C3CC3)n[nH]2)c1C | -12.1
c1ccc(Cc2nc(CNC3CCOC4(CCOCC4)C3)no2)cc1 (stereo not given) | -10.6
O=S1(=O)C[C@@H]2[C@H](C1)N(Cc1nc3ccccc3[nH]1)CCN2CC1CC1 | -133
CC(C)c1cc(NC(=O)c2ccc([S+]([O-])C(C)C)cc2)[nH]n1 (stereo not given) | -7.52
c1ccc2oc(N3CCCC3Cn3cncn3)nc2c1 (stereo not given) | -14.4
COc1cc(C)nc(N2CCN(C(=O)c3ccn(C)c(=O)c3)CC2)n1 | -12.8
CC(C)c1noc(CCCC(=O)N2CCN(Cc3cccnc3)CC2)n1 | -2.96
c1ccc(-c2nc(CN3CCCCC3Cn3cncn3)co2)cc1 (stereo not given) | -14.4
CC(Cn1cccn1)NC(=O)c1cccs1 (stereo not given) | -4.26
c1ccc(-c2nc(CN3CCCC(Cn4cncn4)C3)no2)cc1 (stereo not given) | 3.71
CN(C)CCN(C)C(=O)Cc1ccc2c(c1)OCCO2 | -7.94
Cc1cccc(CN2C(=O)CCC23CCN(C(=O)NC(C)C)CC3)n1 | 5
CN(C)C(=O)N1CCc2onc(C(=O)Nc3cccnc3)c2C1 | 4.85
Cc1nc(CN2Cc3nccn3CC(CN3CCOCC3)C2)cs1 (stereo not given) | 0.951
CN1C(=O)CC(c2ccccc2)C12CCN(CC1CC1)CC2 (stereo not given) | -1.95
CO[C@H]1CC[C@H]2[C@H]1OCCN2Cc1ccc(F)cc1 | 7.34
O=C(NC1CCC2(CCC(=O)N2CC2CC2)CC1)c1cnccn1 (stereo not given) | 0.729

Reference: ChEMBL document CHEMBL4513216, “Probing the Open Global Health Chemical Diversity Library for Multistage-Active Starting Points for Next-Generation Antimalarials” (ACS Infect Dis, 2020)
